Measurements reported in ChEMBL document CHEMBL4043172, “Constructing novel dihydrofuran and dihydroisoxazole analogues of isocombretastatin-4 as tubulin polymerization inhibitors through [3+2] reactions” (Bioorg Med Chem, 2017).
The source made the active and inactive calls. The calls are words filed in the database; no cut-off is given here.

Experiments:
PC-3 [1] = test: Cytotoxicity against human PC3 cells assessed as reduction in cell viability incubated for 48 hrs by SRB assay; format: functional, cell-based; conditions: PC-3, 48 h
Method in brief: (§1)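 SRB colorimetric antiproliferative assay. Cells were grown in RPMI-1640 with 10% heat-inactivated FBS and penicillin/streptomycin at 37 °C and 5% CO2, and compound-exposed for 48 h. IC50 is the concentration causing 50% inhibition of cell viability, given as mean ± SD of three determinations.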

HeLa = test: Cytotoxicity against human HeLa cells assessed as reduction in cell viability incubated for 48 hrs by SRB assay; format: functional, cell-based; method in brief: as §1
Sus scrofa [2] = species: Sus scrofa; test: Induction of porcine brain tubulin polymerization at 3 uM incubated for 80 mins by fluorescence based spectrophotometry
Method in brief: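 Fluorescence-based cell-free kit assay. Tubulin (10 mg/mL) in buffer 1 with tubulin glycerol buffer and GTP (100 mM stock) was incubated with compound or DMSO vehicle for 80 min at 37 °C. Polymerization was followed as fluorescence increase read every minute at 360 nm excitation and 460 nm emission.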

PC-3 [3] = test: Cell cycle arrest in human PC3 cells assessed as accumulation at G0/G1 phase at 0.05 uM incubated for 24 hrs by propidium iodide staining based FACS assay (reference value: 62.5%); format: functional
Method in brief: (§2)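 PC-3 cells in RPMI-1640 with 10% FBS at 37 °C and 5% CO2. Cells were plated at 1.0×10^5 cells/mL and pre-incubated 24 h, then treated. They were collected by centrifugation, fixed in 70% ethanol overnight at 4 °C, resuspended in PBS with RNase A and propidium iodide, and analysed by flow cytometry for phase distribution against untreated control.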

PC-3 [4] = test: Cell cycle arrest in human PC3 cells assessed as accumulation at G2/M phase at 0.05 uM incubated for 24 hrs by propidium iodide staining based FACS assay (reference value: 14%); format: functional; method in brief: as §2
PC-3 [5] = test: Cell cycle arrest in human PC3 cells assessed as accumulation at S phase at 0.05 uM incubated for 24 hrs by propidium iodide staining based FACS assay (reference value: 23.5%); format: functional; method in brief: as §2
Sus scrofa [6] = species: Sus scrofa; test: Inhibition of porcine brain tubulin polymerization at 3 uM incubated for 80 mins by fluorescence based spectrophotometry
Method in brief: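 Fluorescence-based kit assay. Tubulin (10 mg/mL) in buffer 1 with tubulin glycerol buffer and GTP (100 mM stock) was incubated with compound at 3 µM, with DMSO as vehicle control, at 37 °C for 80 min. Polymerization was followed as the fluorescence increase, read every minute at 360 nm excitation and 460 nm emission.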

Structure (SMILES)	IC50 (PC-3 [1]) [µM]	IC50 (HeLa) [µM]	other results
COc1ccc(C2(c3cc(OC)c(OC)c(OC)c3)CC(C#N)=C(c3cccs3)O2)cc1O (stereo not given)	4.8	> 10	
COc1ccc(C2(c3cc(OC)c(OC)c(OC)c3)CC(C#N)=C(c3ccc(Br)cc3)O2)cc1O (stereo not given)	> 10	> 10	
COc1ccc(C2(c3cc(OC)c(OC)c(OC)c3)CC(C#N)=C(c3ccc(C)cc3)O2)cc1O (stereo not given)	6.99	> 10	
CCCCC1(c2cc(OC)c(OC)c(OC)c2)CC(C(=O)c2ccccc2)=C(c2ccccc2)O1 (stereo not given)	> 10	> 10	
COc1ccc(C2(c3cc(OC)c(OC)c(OC)c3)CC(C#N)=C(c3ccccc3Cl)O2)cc1O (stereo not given)	0.79	> 10	
CCCCC1(c2cc(OC)c(OC)c(OC)c2)CC(c2ccc(Cl)cc2OC)=NO1 (stereo not given)	> 10	> 10	
COc1ccc([C@@]2(c3cc(OC)c(OC)c(OC)c3)CC(C#N)=C(c3ccccc3)O2)cc1O	9.47	> 10	
COc1ccc(C2(c3cc(OC)c(OC)c(OC)c3)CC(c3ccc(C)cc3)=NO2)cc1O (stereo not given)	0.85	4.45	
COc1ccc(C2(c3cc(OC)c(OC)c(OC)c3)CC(C#N)=C(c3ccc(Cl)c(Cl)c3)O2)cc1O (stereo not given)	> 10	> 10	
CC(=O)O[C@H]1C(=O)[C@@]2(C)[C@H]([C@H](OC(=O)c3ccccc3)[C@]3(O)C[C@H](OC(=O)[C@H](O)[C@@H](NC(=O)c4ccccc4)c4ccccc4)C(C)=C1C3(C)C)[C@]1(OC(C)=O)CO[C@@H]1C[C@@H]2O			Activity (Sus scrofa [2]): Active
COc1ccc(C2(c3cc(OC)c(OC)c(OC)c3)CC(c3ccccc3[N+](=O)[O-])=NO2)cc1O (stereo not given)	8.21	> 10	
COc1ccc(C2(c3cc(OC)c(OC)c(OC)c3)CC(C(=O)c3ccccc3)=C(c3ccccc3)O2)cc1O (stereo not given)	0.78	2.32	
COc1ccc(C2=NOC(c3ccc(OC)c(O)c3)(c3cc(OC)c(OC)c(OC)c3)C2)cc1O (stereo not given)	> 10	> 10	
CCCCC1(c2cc(OC)c(OC)c(OC)c2)CC(c2ccc(Cl)cc2)=NO1 (stereo not given)	> 10	> 10	
COc1ccc(C2(c3cc(OC)c(OC)c(OC)c3)CC(c3ccc(Cl)cc3OC)=NO2)cc1O (stereo not given)	> 10	> 10	
CCCCC1(c2cc(OC)c(OC)c(OC)c2)CC(c2ccc(O)c(OC)c2)=NO1 (stereo not given)	> 10	> 10	
COc1ccc([C@]2(c3cc(OC)c(OC)c(OC)c3)CC(C#N)=C(c3ccccc3)O2)cc1O	10.2	> 10	
COc1ccc(C2(c3cc(OC)c(OC)c(OC)c3)CC(C(C)=O)=C(C)O2)cc1O (stereo not given)	6.37	> 10	
COc1ccc(C2(c3cc(OC)c(OC)c(OC)c3)CC(c3ccccc3)=NO2)cc1O (stereo not given)	> 10	> 10	
CCCCC1(c2cc(OC)c(OC)c(OC)c2)CC(C#N)=C(C(C)(C)C)O1 (stereo not given)	> 10	> 10	
COc1ccc(/C=C\c2cc(OC)c(OC)c(OC)c2)cc1O [COMBRETASTATIN A4]	0.007	0.53	Activity (PC-3 [3]): 6.8%; Activity (PC-3 [4]): 71.9%; Activity (PC-3 [5]): 21.3%; inhibition (Sus scrofa [6]): Active
